Source: PubChem BioAssay AID493050 (Broad Institute, 2011)
Values joined by “and” are separate entries in the source; they are usually repeats but may differ in a detail not shown here. Identical values can stand only once. Active and inactive are the calls of the source.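 Rule for the calls: active = viability falling with dose, half-maximal potency at or under ten times the top valid dose; inconclusive = flat partial loss of viability, or an unreliable curve fit; inactive = the rest, including a rising signal.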

What was measured:
[1] = system: DRD (HRASV12 BJ) fibroblasts viability, Alamar Blue, 48 h; test: DRD BJ cell killing, Ras synthetic lethality – DRD BJ fibroblasts, HRASV12, dry powder, set 2, dose response (AID 493050)
Outline: (§1)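 Assay system: DRD BJ fibroblasts expressing SV40 ST, dn-p53, cyclin D1, CDK4mut, HRASV12; signal: Alamar Blue fluorescence, excitation 544 nm, emission 590 nm; incubation: 48 h compound treatment, ~16 h dye incubation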

[2] = as above; conditions: DRD (HRASV12 BJ) fibroblasts viability, Alamar Blue, 48 h
Outline: as §1

For `Cc1onc(C(=O)N2CCN(C(c3ccccc3)c3ccccc3)CC2)c1[N+](=O)[O-]`, the AC50 [1] was 4.75 µM and 1.71 µM.

For `CCOC(=O)N1CCN(C(=O)c2noc(C)c2[N+](=O)[O-])CC1`, the activity change, negative = viability loss ([2]; at 68 µM (top of the series)) was 6.53% (inactive).

In the case of `Cc1onc(C(=O)NCCNC(c2ccccc2)c2ccccc2)c1[N+](=O)[O-]`, the AC50 [1] is reported as 16 µM.

In the case of `O=C(c1ccc([N+](=O)[O-])o1)N1CCN(C(c2ccccc2)c2ccccc2)CC1`, the AC50 [1] is reported as 19.4 µM.

In the case of `Cc1onc(C(=O)N2CCN(C(c3ccc(F)cc3)c3ccc(F)cc3)CC2)c1[N+](=O)[O-]`, the AC50 [1] is reported as 0.226 µM.

In the case of `Cc1onc(C(=O)N2CCN(C(c3ccccn3)c3ccccn3)CC2)c1[N+](=O)[O-]`, the activity change, negative = viability loss ([2]; at 48 µM (top of the series)) is reported as 3.35% (inactive).

In the case of `Cc1onc(C(=O)N2CCN(C(c3ccncc3)c3ccncc3)CC2)c1[N+](=O)[O-]`, the activity change, negative = viability loss ([2]; at 48 µM (top of the series)) is reported as 1.3% (inactive).

For `O=C(c1ccc([N+](=O)[O-])o1)N1CCN(C(c2ccc(F)cc2)c2ccc(F)cc2)CC1`, the AC50 [1] was 13.1 µM.

With `Cc1oc(C)c(C(=O)N2CCN(C(c3ccccc3)c3ccccc3)CC2)c1C` the activity change, negative = viability loss ([2]; at 48 µM (top of the series)) was 11.7% (inactive).

For `O=[N+]([O-])c1ccc(CN2CCN(C(c3ccccc3)c3ccccc3)CC2)o1`, the activity change, negative = viability loss ([2]; at 48 µM (top of the series)) was -0.32% (inactive).

With `Cc1onc(C(=O)N2CCN(C(c3ccccc3)c3ccc(Cl)cc3)CC2)c1[N+](=O)[O-]` (centres undefined) the AC50 [1] was 0.21 µM.

With `Cc1onc(C(=O)N2CCN(C(c3ccccc3)c3ccccc3)CC2)c1Br` the activity change, negative = viability loss ([2]; at 48 µM (top of the series)) was 8.89% (inactive).

For `Cc1onc(C(=O)N2CCN(C(c3ccccc3)c3ccccc3)CC2)c1N`, the activity change, negative = viability loss ([2]; at 48 µM (top of the series)) was 1.23% (inactive).

For `COc1ccc(C(c2ccc(OC)cc2)N2CCN(C(=O)c3noc(C)c3[N+](=O)[O-])CC2)cc1`, the AC50 [1] was 1.85 µM.

For `COc1ccccc1N1CCN(C(=O)c2noc(C)c2[N+](=O)[O-])CC1`, the activity change, negative = viability loss ([2]; at 68 µM (top of the series)) was 0.386% (inactive).

`Cc1onc(C(=O)N2CCN(C(c3ccc(Cl)cc3)c3ccc(Cl)cc3)CC2)c1[N+](=O)[O-]` gave an AC50 [1] of 0.107 µM.

With `COc1ccc(C(c2ccc(OC)cc2)N2CCN(C(=O)c3ccc([N+](=O)[O-])o3)CC2)cc1` the AC50 [1] was 8.37 µM.

Molecule `O=C(NCCNC(c1ccccc1)c1ccccc1)c1ccc([N+](=O)[O-])o1` has an AC50 [1] of 8.27 µM.

For `O=C(c1noc2ccccc12)N1CCN(C(c2ccccc2)c2ccccc2)CC1`, the activity change, negative = viability loss ([2]; at 48 µM (top of the series)) was 4.79% (inactive).

In the case of `Cc1ccc(C(=O)N2CCN(C(c3ccccc3)c3ccccc3)CC2)c([N+](=O)[O-])c1`, the activity change, negative = viability loss ([2]; at 48 µM (top of the series)) is reported as 15.7% (inactive).

In the case of `Cc1onc(C(=O)NCc2ccc(F)cc2)c1[N+](=O)[O-]`, the activity change, negative = viability loss ([2]; at 68 µM (top of the series)) is reported as 0.881% (inactive).

`O=C(c1ccc([N+](=O)[O-])o1)N1CCCN(C(c2ccccc2)c2ccccc2)CC1` gave an AC50 [1] of 46.5 µM.

For `CC(C)c1onc(C(=O)N2CCN(C(c3ccccc3)c3ccccc3)CC2)c1[N+](=O)[O-]`, the activity change, negative = viability loss ([2]; at 48 µM (top of the series)) was 4.37% (inactive).

Work on `Cc1onc(C(=O)N2CCCN(C(c3ccccc3)c3ccccc3)CC2)c1[N+](=O)[O-]` yielded an AC50 [1] of 1.1 µM.

For `Cc1onc(C(=O)N2CCOCC2)c1[N+](=O)[O-]`, the activity change, negative = viability loss ([2]; at 68 µM (top of the series)) was 4.86% (inactive).

With `Cc1cc(C(=O)N2CCN(Cc3ccccc3)CC2)no1` the activity change, negative = viability loss ([2]; at 68 µM (top of the series)) was -2.15% (inactive).

For `Cc1onc(C(=O)N2CCN(C(c3ccccc3)c3ccccc3)CC2)c1C`, the activity change, negative = viability loss ([2]; at 48 µM (top of the series)) was 10.5% (inactive).

With `CC(=O)Nc1c(C(=O)N2CCN(C(c3ccccc3)c3ccccc3)CC2)noc1C` the activity change, negative = viability loss ([2]; at 48 µM (top of the series)) was 5.57% (inactive).

In the case of `Cc1onc(C(=O)N2CCN(C(c3ccccc3)c3ccccc3)CC2)c1NS(C)(=O)=O`, the activity change, negative = viability loss ([2]; at 48 µM (top of the series)) is reported as 2.79% (inactive).
